The record followed here is PubChem BioAssay.

Activity calls are given as the source filed them.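 How the source made its calls, unless noted: active means fluorescence slope after compound addition differing from the mean of all tested samples at 99.7% confidence, mostly higher but some lower; inactive means the rest.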

A short description of assay [1]: inhibitors of TNFa-induced NFkB p65 translocation, primary screen, imaging, HUVEC, MLSMR starter and 10KST1 sets (AID 438;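 active means inhibition above 20% together with a positive visual image hit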;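 further: compound added about 3h40 before a 20 min TNFalpha stimulation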;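 on inhibition: signal is the nuclear over cytoplasmic p65 intensity ratio per well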). The settings on record: HUVEC TNFa-induced p65 nuclear translocation; cell count: measured here: nuclei count (cytotoxicity indicator), at 2.08 µM; inhibition: at 2 µM, stronger effect = higher value, 0% TNFa-plus-vehicle, 100% no-TNFa wells.
The nature of assay [2]: endothelial E-selectin expression blockers – imaging, HUVEC, immunofluorescence, MLSMR starter and 10KST1 sets, primary screen (AID 487;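 active means visually confirmed hit in the image check and inhibition above 20%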;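 on inhibition: signal is fraction of cell area covered by stained E-selectin grains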;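 on nuclei count: 100% = median nuclei count of all wells on the same plate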). The settings on record: HUVEC TNFalpha-induced E-selectin immunofluorescence imaging, at 2 µM; inhibition: stronger effect = higher value; nuclei count: measured here: cell number, toxicity.
A short description of assay [3]: Primary imaging screen for DUSP6 inhibitors that restore phospho-Erk in transfected HeLa cells, chemical complementation (AID 609;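 active means compounds giving at least 50% inhibition in the cell-based MKP-3 phosphatase rescue imaging test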;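 on inhibition: phospho-Erk level distribution per well compared with pooled transfected vehicle control wells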). The settings on record: HeLa MKP-3 transfected, phospho-Erk imaging KS statistic, at 10 µM, cells stimulated with TPA for 15 min.
Assay [4] has as its target Dual specificity protein phosphatase 6 (Homo sapiens) (UniProt Q16828). Described as above. The settings on record: HeLa MKP-3 transfected, phospho-Erk imaging KS statistic; at 10 µM; stronger effect = higher value; cells stimulated with TPA for 15 min.
Assay [5] has as its target Voltage-gated potassium channel subunit beta-2 (Rattus norvegicus) (UniProt P62483). As to the kind of experiment: inhibitors of rat Kvbeta2 reductase activity – biochemical, NADPH fluorescence, primary screen (AID 622;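 active means fluorescence slope higher than the sample average by over 3 SD, cut at about -0.22 in these data, passing the limit was not always enough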;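 further: slope of raw intensity against log time taken from 70 to 1610 s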). The settings on record: recombinant KvBeta, 4-cyanobenzaldehyde reduction, at 10 µM, stronger effect = higher value.
For assay [6] the target is unchanged. As to the kind of experiment: enhancers of rat Kvbeta2 NADPH turnover – biochemical, NADPH fluorescence, primary screen (AID 623;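 active means NADPH fluorescence slope more negative than the mean of all samples by about 3 SD, 99.7% confidence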;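 further: fluorescence intensity change per second fitted from 20 to 320 s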). The settings on record: Recombinant KvBeta, NADPH fluorescence decrease slope, 10 min; at 10 µM; stronger effect = lower value.
Assay [7] has as its target Muscarinic acetylcholine receptor M4 (Homo sapiens) (UniProt P08173). The assay can be described thus: M4-linked GIRK flux change, two-sided – cell-based, HEK293 M4/GIRK, thallium flux, BTC-AM, M4 allosteric agonist project, primary screen (AID 625).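 Further: thallium influx through GIRK channels coupled to M4 in HEK293 cells with BTC-AM dye.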 The settings on record: at 10 µM, actives lie on both sides. An outline of the steps: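 System: HEK293 cells with M4 receptor and GIRK channels | Incubation: Cells overnight at 37 °C, BTC-AM loading 1 h, reads 2 min total | Technique: Kinetic BTC-AM fluorescence sampled at 1 Hz, 10 s pre-addition baseline | Measure: Post-addition slope, 15–24 s, of baseline-normalized fluorescence | Control set: Carbachol positive, DMSO negative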

Assay [8] can be described thus: inhibitors of larval lipid processing in zebrafish, primary screen, whole organism, PED6 fluorescence, gall bladder and intestine (AID 686;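 active means a full or partial loss of lipid-probe fluorescence in the fish gall bladder, intestine or both, judged by eye; inactive means no fluorescence loss, or compound toxic to the fish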;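 further: larvae 5 to 7 days old with five fish per well; signal comes from phospholipase A2 cleavage of quenched PED6 carried via bile; overnight exposure to compound and PED6 before scoring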). The settings on record: Zebrafish larvae PED6 lipid processing, fluorescence scoring; screened at 20 µM (by protocol). An outline of the steps: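 Test system – live zebrafish larvae aged 5-7 days, whole organism · Buffer or medium – E3 fish medium · Reagent – quenched phospholipase substrate PED6, 100 nM final, ingested by larvae · Doses – 20 µM single dose · Incubation – overnight compound and PED6 incubation · Technique – visual fluorescence microscopy scoring of gall bladder, gut · Read-out basis – visual per-well fluorescence inhibition score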

Assay [9] can be described thus: loss of swimming-algae plug formation – whole organism, Chlamydomonas reinhardtii, WT vs cilia-less mutant, absorbance, 96-well, primary screen (AID 463189;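 active means inhibition at or above 50% relative to wild type and mutant plate controls; inactive means inhibition below 50%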;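 further: 0% = wild type cc124 cells in DMSO and 100% = ciliumless bld1 mutant cells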). The settings on record: Chlamydomonas reinhardtii gravitaxis, OD600 absorbance, 2 days; at 10 µM; stronger effect = higher value.
Where [10] appears, read: measured here: cell density z-score.
Setting [11] is: measured here: nuclear c-Myc green intensity z-score.
[12] abbreviates: measured here: nuclear pErk red intensity z-score, stronger effect = higher value.

Voltage-gated potassium channel subunit beta-2 (Rattus norvegicus), sequence (P62483 whole entry, looked up): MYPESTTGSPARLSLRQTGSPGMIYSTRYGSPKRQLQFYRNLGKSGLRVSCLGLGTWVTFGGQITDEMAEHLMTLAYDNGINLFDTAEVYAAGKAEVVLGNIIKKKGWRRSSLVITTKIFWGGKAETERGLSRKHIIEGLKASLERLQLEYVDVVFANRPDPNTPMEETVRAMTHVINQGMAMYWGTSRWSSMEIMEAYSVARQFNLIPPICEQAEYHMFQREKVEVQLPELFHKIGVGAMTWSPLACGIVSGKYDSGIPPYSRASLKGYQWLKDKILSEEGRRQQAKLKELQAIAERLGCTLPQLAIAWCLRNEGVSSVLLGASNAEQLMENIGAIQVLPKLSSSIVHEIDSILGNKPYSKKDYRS
Muscarinic acetylcholine receptor M4 (Homo sapiens), sequence (P08173 whole entry, looked up): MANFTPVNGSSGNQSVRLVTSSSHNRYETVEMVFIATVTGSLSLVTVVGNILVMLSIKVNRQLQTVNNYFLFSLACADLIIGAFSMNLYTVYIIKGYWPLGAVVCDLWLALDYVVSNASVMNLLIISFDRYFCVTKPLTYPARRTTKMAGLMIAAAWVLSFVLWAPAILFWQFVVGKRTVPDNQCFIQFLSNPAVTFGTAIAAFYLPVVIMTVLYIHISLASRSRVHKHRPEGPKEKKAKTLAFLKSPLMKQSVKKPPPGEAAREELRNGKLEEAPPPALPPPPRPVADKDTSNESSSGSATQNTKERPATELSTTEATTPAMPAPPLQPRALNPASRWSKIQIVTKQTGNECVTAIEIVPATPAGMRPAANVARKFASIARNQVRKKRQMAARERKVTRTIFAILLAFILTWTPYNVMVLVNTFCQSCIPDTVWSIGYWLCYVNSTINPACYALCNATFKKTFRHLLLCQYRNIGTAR
Dual specificity protein phosphatase 6 (Homo sapiens), sequence (Q16828 whole entry, looked up): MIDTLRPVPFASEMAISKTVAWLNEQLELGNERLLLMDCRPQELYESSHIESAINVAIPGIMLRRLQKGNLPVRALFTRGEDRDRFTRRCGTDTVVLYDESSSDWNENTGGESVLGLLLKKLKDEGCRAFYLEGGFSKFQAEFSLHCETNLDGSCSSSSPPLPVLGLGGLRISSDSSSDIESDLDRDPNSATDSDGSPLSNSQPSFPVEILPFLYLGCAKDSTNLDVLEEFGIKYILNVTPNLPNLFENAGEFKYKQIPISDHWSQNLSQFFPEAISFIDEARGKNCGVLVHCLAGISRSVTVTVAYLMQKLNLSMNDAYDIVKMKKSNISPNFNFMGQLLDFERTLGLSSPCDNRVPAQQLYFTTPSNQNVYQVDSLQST

With `Cc1nc(NCCO)c(C#N)c2c1COC(C)(C)C2`, the cell count in assay [1] was found to be 538. In addition, the inhibition is -2.6% (inactive) in assay [1], -147% (inactive) in assay [2], 15.4% (inactive) in assay [4] and 5.51% (inactive) in assay [9]. Moreover, in assay [2], the nuclei count worked out at 132%. For the same molecule, the values for the z-score in [3] (setting [10]), in [3] (setting [11]) and in assay [3] (setting [12]) were -0.0329, 1.94 and -1.24, respectively. The fluorescence slope is -0.464 (inactive) in assay [5] and 0.0044 (inactive) in [7]. Also, in assay [6], the NADPH fluorescence slope was -3.6e-05 (inactive). In addition, the molecule was classed as inactive in assay [8].
Take `O=C(NCC(F)(F)F)Nc1nnc(C(F)(F)F)s1`: the cell count in [1] was found to be 731. Besides, the inhibition in assay [1] was 2.9% (inactive); in assay [2] it was -80.8% (inactive); in [4], 27.5% (inactive); in [9], -1.99% (inactive). This molecule yielded a nuclei count in [2] of 166%. Further, the z-score in [3] (setting [10]) was -0.948; in [3] (setting [11]), -0.154; in assay [3] (setting [12]), 0.77. The results for the fluorescence slope in [5] and in assay [7] were -0.429 (inactive) and 0.00508 (inactive), respectively. Further, in [6], the NADPH fluorescence slope was -5.4e-05 (inactive). Further, the result in assay [8] was inactive.
As to `O=c1[nH]c(CN(CCO)CCO)nc2c1C1(CCCCC1)Cc1ccccc1-2`, the cell count in [1] worked out at 692. For the same molecule, the inhibition in [1] was -15.1% (inactive); in [2] it was -131% (inactive); in assay [4], 9.91% (inactive); in assay [9] it was 1.18% (inactive). The same molecule came in with a nuclei count in assay [2] of 181%. Besides, the z-score stood at 0.688 in assay [3] (setting [10]), 0.303 in assay [3] (setting [11]) and 0.475 in assay [3] (setting [12]). The fluorescence slope is -0.47 (inactive) in [5] and 0.00503 (inactive) in [7]. Moreover, the NADPH fluorescence slope in assay [6] was -5.1e-05 (inactive). The outcome in assay [8] was inactive.
Take `CCCC(CCC(=O)Nc1ccc(C(=O)OC)cc1)C(=O)O` (stereo unspecified): the cell count in assay [1] was 402. In addition, the inhibition in assay [1] was -5.3% (inactive); in [2] it was -85.5% (inactive); in [4], 26.5% (inactive); in assay [9], -1.65% (inactive). The same molecule returned a nuclei count in assay [2] of 145%. Moreover, the z-score in [3] (setting [10]) was 0.89; in assay [3] (setting [11]) it was -1.82; in [3] (setting [12]) it was 0.0137. The fluorescence slope in assay [5] was -0.445 (inactive); in assay [7] it was 0.00528 (inactive). The NADPH fluorescence slope in [6] is -8.7e-05 (inactive). Moreover, in assay [8], the molecule was classed as inactive.
With `Cc1ccc(N2C(=O)c3sc4nnc(C)c(=O)n4c3C2=O)cc1`, the cell count in [1] was determined as 637. Also, the inhibition in [1] is 1.3% (inactive); in assay [2], -129% (inactive); in [4], -7.86% (inactive); in [9], 2.4% (inactive). The molecule further showed a nuclei count in assay [2] of 144%. In addition, the results for the z-score in assay [3] (setting [10]), in assay [3] (setting [11]) and in assay [3] (setting [12]) were 0.278, 1.58 and -1.15, respectively. Besides, the fluorescence slope was -0.478 (inactive) in [5] and 0.00581 (inactive) in [7]. Further, in [6], the NADPH fluorescence slope is -4e-05 (inactive). The outcome in assay [8] was inactive.
On to `CC1(C)Cc2c(C#N)c(N3CCN(C(=O)c4ccco4)CC3)nc(Cc3ccccc3)c2CO1`, for which, in assay [1], the cell count came out at 541. Also, the inhibition is -6.6% (inactive) in assay [1], 2.1% (inactive) in assay [2], 12.8% (inactive) in assay [4] and 16.1% (inactive) in assay [9]. Besides, the nuclei count in assay [2] was 97.1%. The z-score in assay [3] (setting [10]) was 1.26; in [3] (setting [11]) it was -0.345; in [3] (setting [12]), -0.81. The fluorescence slope was -0.499 (inactive) in [5] and 0.00414 (inactive) in [7]. In [6], the NADPH fluorescence slope was 4.3e-05 (inactive). Further, in [8], the molecule was classed as inactive.
As to `COc1ccc(CCn2c(C)cc3c(c2=O)C(c2ccc4c(c2)OCO4)C(C#N)=C(N)O3)cc1OC` (stereo unspecified), the cell count in assay [1] is 697. Also, the inhibition is -0.5% (inactive) in assay [1], -141% (inactive) in assay [2], 9.61% (inactive) in [4] and 5.67% (inactive) in assay [9]. Moreover, the nuclei count in assay [2] worked out at 170%. For the same molecule, the values for the z-score in assay [3] (setting [10]), in [3] (setting [11]) and in assay [3] (setting [12]) were 1.12, 0.0675 and -1.33, respectively. The fluorescence slope in [5] is -0.468 (inactive); in assay [7], 0.00505 (inactive). In [6], the NADPH fluorescence slope was -4.4e-05 (inactive). The molecule was called inactive in assay [8].

The inhibition is the relative decrease from the control value, in per cent.
